Calls of active or inactive are those of the source. No cut-off for these calls is given here.
Columns and labels:
Cytochrome P450 1A1 [1] = target: T1, Cytochrome P450 1A1 (Homo sapiens, UniProt P04798); test: Inhibition of human CYP1A1 expressed in HEK293 cells assessed as reduction in CYP1A1 mediated […] induced-toxicity by measuring EC50 at 3 times of IC50 concentration by MTT assay relative to control; format: cell-based; parameters: scale not given: the % may be the effect or the level left
T1 sequence (P04798 whole entry): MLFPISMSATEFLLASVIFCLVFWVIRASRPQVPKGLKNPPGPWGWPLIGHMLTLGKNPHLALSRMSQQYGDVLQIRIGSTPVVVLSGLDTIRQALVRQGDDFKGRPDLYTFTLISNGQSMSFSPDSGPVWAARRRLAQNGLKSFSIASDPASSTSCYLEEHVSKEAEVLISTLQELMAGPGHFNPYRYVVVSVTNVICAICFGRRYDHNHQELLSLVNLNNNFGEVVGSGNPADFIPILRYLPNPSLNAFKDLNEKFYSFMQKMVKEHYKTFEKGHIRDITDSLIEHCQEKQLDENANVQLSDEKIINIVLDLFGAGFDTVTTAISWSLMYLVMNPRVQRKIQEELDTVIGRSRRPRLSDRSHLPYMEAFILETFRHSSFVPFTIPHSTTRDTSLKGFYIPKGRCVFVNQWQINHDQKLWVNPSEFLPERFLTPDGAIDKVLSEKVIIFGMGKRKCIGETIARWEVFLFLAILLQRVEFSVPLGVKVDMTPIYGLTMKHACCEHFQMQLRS
In short: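 Adherent HEK293 cells transfected with pcDNA3.1/hCYP1A1 were exposed to B[a]P over 0.05–100 µM, with inhibitor at 3x its IC50 from the suspension HEK293-CYP1A1 assay. The EC50 of B[a]P for cell growth inhibition was derived. Cells transfected with empty plasmid were used for comparison. Values are mean and SD of three independent experiments.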

Cytochrome P450 2D6 = Cytochrome P450 2D6 (Homo sapiens, UniProt P10635); test: Inhibition of human CYP2D6 expressed in Sacchrosomes using 7-ethoxy-methyloxy-3-cyanocoumarin as substrate by fluorescence based assay; format: ADME
Cytochrome P450 2E1 = Cytochrome P450 2E1 (Homo sapiens, UniProt P05181); test: Inhibition of human CYP2E1 expressed in Sacchrosomes by fluorescence based assay; format: ADME
Cytochrome P450 1A2 = target: T2, Cytochrome P450 1A2 (Homo sapiens, UniProt P05177); test: Inhibition of human CYP1A2 expressed in Sacchrosomes using 3-cyano-7-ethoxycoumarin as substrate by fluorescence based assay; format: ADME
T2 sequence (P05177 whole entry): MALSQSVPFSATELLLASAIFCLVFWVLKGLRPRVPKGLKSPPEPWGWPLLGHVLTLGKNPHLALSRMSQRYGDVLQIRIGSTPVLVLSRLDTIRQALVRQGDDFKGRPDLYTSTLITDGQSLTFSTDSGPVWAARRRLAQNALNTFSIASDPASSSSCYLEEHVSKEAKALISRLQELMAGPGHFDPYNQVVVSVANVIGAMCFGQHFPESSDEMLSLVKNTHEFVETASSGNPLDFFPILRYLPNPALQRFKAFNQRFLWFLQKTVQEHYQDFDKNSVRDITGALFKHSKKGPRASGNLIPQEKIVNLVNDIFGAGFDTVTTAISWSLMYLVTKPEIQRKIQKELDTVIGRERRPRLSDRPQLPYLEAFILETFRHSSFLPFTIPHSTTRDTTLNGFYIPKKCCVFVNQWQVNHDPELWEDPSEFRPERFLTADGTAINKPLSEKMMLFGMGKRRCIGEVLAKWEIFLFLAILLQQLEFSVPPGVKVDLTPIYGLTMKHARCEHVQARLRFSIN

Homo sapiens = species on record: Homo sapiens; test: Selectivity ratio IC50 for inhibition of human CYP1B1 expressed in HEK293 cells toIC50 for Inhibition of CYP1A1 expressed in HEK293 cells; format: cell-based
MCF7 [2] = test: Induction of cell cycle arrest in human MCF7 over expressing CYP1A cells assessed as accumulation at G2/M phase incubated for 24 hrs by PI staining based flow cytometric analysis (reference value: 22.6%); format: functional
Cytochrome P450 2C8 = target: T3, Cytochrome P450 2C8 (Homo sapiens, UniProt P10632); test: Inhibition of human CYP2C8 expressed in Sacchrosomes by fluorescence based assay; format: ADME
T3 sequence (P10632 whole entry): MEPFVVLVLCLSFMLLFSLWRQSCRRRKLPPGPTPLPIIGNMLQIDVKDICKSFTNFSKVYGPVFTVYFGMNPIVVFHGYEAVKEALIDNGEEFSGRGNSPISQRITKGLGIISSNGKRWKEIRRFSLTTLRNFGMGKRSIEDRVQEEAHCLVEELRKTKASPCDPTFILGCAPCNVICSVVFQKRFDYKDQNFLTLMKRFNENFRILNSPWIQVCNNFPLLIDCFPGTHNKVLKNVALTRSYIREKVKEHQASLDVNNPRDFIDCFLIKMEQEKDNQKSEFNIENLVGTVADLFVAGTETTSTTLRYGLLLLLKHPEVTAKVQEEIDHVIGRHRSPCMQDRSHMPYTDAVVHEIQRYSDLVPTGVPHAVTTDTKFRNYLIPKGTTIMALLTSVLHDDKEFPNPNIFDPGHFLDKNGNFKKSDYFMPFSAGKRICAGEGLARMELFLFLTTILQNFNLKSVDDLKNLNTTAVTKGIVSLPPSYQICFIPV

Cytochrome P450 2A6 = target: T4, Cytochrome P450 2A6 (Homo sapiens, UniProt P11509); test: Inhibition of human CYP2A6 expressed in Sacchrosomes by fluorescence based assay; format: ADME
T4 sequence (P11509 whole entry): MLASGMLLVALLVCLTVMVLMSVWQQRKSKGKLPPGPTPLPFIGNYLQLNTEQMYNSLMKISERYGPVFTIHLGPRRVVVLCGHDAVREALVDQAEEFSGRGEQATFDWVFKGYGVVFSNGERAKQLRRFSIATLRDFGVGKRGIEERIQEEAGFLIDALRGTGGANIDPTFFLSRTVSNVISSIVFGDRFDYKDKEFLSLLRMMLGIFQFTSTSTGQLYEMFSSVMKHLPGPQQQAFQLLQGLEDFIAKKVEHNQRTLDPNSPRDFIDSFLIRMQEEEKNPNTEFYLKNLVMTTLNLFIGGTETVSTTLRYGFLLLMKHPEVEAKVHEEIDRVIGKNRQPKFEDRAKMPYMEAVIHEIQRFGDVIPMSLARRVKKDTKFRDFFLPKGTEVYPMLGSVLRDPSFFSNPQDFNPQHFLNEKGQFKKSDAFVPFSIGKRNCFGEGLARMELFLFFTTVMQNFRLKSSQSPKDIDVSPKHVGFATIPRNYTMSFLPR

Cytochrome P450 1A1 [3] = target: T1, Cytochrome P450 1A1; test: Inhibition of human CYP1A1 expressed in human HEK293 cells using 7-ethoxyresorufin as substrate preincubated for 30 mins followed by substrate additon and measured after 60 mins by fluorescence based assay; format: cell-based
In short: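 The assay used live recombinant human HEK293 cells grown in suspension, each cell line expressing a single CYP (CYP1A1 or CYP1B1). Percent inhibition was read at 10 μM, and IC50 values were determined. Values are mean ± SD of three independent experiments. Alpha-naphthoflavone served as the reference inhibitor.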

MCF7 [4] = test: Cell cycle arrest in human MCF-7 cells over expressing CYP1A1 assessed as down regulation of CyclinD1 after 24 hrs by western blotting assay; format: functional, cell-based
In short: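 Cyclin D1 was detected by Western blot, with β-tubulin as loading control. Untreated cells served as control.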

Sequence of Cytochrome P450 2E1 (P05181 whole entry): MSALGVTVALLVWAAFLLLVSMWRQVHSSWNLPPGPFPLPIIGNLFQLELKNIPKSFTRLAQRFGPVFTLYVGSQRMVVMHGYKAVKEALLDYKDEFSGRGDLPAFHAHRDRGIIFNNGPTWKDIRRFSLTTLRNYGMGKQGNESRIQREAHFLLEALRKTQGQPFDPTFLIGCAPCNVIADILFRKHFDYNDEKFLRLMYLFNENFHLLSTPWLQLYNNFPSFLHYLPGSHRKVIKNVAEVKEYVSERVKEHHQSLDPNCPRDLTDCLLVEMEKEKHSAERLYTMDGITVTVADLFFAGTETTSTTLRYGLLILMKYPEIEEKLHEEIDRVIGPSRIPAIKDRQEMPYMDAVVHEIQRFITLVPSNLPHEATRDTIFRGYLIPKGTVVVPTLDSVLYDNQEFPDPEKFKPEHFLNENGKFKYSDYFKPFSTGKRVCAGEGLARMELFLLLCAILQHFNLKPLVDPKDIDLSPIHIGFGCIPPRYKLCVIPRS
Sequence of Cytochrome P450 2D6 (P10635 whole entry): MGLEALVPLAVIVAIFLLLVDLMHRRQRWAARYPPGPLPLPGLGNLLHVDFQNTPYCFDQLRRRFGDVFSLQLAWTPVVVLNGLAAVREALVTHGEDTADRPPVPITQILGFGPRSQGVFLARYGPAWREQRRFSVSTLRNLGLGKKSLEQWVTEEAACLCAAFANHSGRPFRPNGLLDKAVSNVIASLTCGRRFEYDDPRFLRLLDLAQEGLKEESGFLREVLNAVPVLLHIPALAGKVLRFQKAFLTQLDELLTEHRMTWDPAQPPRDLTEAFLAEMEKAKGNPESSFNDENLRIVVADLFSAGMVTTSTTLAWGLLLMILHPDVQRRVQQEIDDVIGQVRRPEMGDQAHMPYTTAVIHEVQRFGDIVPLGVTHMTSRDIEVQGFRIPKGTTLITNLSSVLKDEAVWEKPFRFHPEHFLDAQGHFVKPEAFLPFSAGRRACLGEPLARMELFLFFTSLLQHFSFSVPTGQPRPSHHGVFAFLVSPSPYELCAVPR

Row | Compound | Activity (Cytochrome P450 1A1 [1]) | IC50 (Cytochrome P450 2D6) | IC50 (Cytochrome P450 2E1) | IC50 (Cytochrome P450 1A2) | Ratio IC50 (Homo sapiens) | Activity (MCF7 [2]) | IC50 (Cytochrome P450 2C8) | IC50 (Cytochrome P450 2A6) | IC50 (Cytochrome P450 1A1 [3]) | Activity (MCF7 [4])
1 | O=c1cc(-c2ccccc2)oc2c1ccc1occc12 [LANCEOLATIN B] | 100% | > 20 µM | > 20 µM | 0.187 µM | 19.5 | 9.2% | > 20 µM | > 20 µM | 0.02 µM | Active
2 | COc1c(-c2ccc3c(c2)OCO3)oc2c(ccc3occc32)c1=O [PONGAPIN] | 100% | > 20 µM | > 20 µM | 2.5 µM | 53 | 8.3% | > 20 µM | > 20 µM | 0.02 µM | Active
